Columns and labels:
[1] = molecular target: T1, Protein kinase C alpha type (Homo sapiens, UniProt P17252); test: (§1) Binding affinity with protein kinase C (PK-C) alpha bound to labeled [20-3H]-PDBU at a conc of 30 ug/mL
Method in brief: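 Competitive displacement of [20-³H]phorbol 12,13-dibutyrate bound to PK-C α, with each ligand at a single concentration of 30 μg/mL in media. The read-out is percent inhibition of bound [³H]PDBU.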

[2] = molecular target: T1, Protein kinase C alpha type; test: as §1; remark: listed apart in the source

| Compound | inhibition [1] | Ki [2] |
| --- | --- | --- |
| O=C(OCC(O)C(OC(=O)c1ccccc1)C(CO)OC(=O)c1ccccc1)c1ccccc1 (stereo unspecified) | – | 12.9 µM |
| C[C@]12C/C(=C/N(CCO)CCO)C(=O)C[C@@H]1CC[C@@H]1[C@@H]2CC[C@]2(C)[C@@H](O)CC[C@@H]12 | – | 16.1 µM |
| CC(=O)O[C@@H]1CC2C(C)(C)C(=O)C=CC2(C)C2CCC3(C)C(=CCC3C(CO)CCC(O)C(=O)C(C)(C)O)C21 (stereo partly specified) | 27% | – |
| CC(=O)OC[C@@]1(C)C(OC(C)=O)CC[C@]2(C)[C@H](CC(OC(C)=O)C3=CCOC3=O)[C@](C)(CO)CC[C@H]21 (stereo partly specified) | – | 37.7 µM |
| O=C1c2ccccc2C(=O)c2c(Nc3ccc(S(=O)(=O)N(CCO)CCO)cc3)ccc(O)c21 | – | 7.8 µM |
| CC(=O)C(C(=O)CCSCCO)C(SCCO)c1ccc(Cl)c(Cl)c1 (stereo unspecified) | 30% | – |

Other lines, results leading:

| inhibition [1] | Ki [2] | Compound |
| --- | --- | --- |
| 34% | – | O=C1c2cccc(O)c2C(=O)c2c(OCCN(CCO)Cc3ccccc3)ccc(O)c21 |
| – | 26.6 µM | O=C1c2ccccc2C(=O)c2c(Nc3cccc(S(=O)(=O)N(CCO)CCO)c3)ccc(O)c21 |
| 30% | – | O=C1c2c(NCCCNCCO)cccc2C(=O)c2c(NCCCNCCO)ccc(O)c21 |
| 25% | – | O=C1c2cccc(O)c2C(=O)c2c(OCCN(CCO)Cc3ccccc3)cccc21 |
| 30% | – | COc1cccc2c1C(=O)c1c(O)c3c(c(O)c1C2=O)C[C@@](O)(/C(CO)=N/NC(=O)c1ccc(Cl)c(Cl)c1)C[C@@H]3OC1CC(N)C(O)C(C)O1 (stereo partly specified) |
